# Screening results from PubChem.
# Compounds with a hit are over-represented: about 2.2% of the library has one in this group of screens.
# NR2E3 ag-1: inhibitors of NR2E3-RetCOR corepressor binding, primary screen, NR2E3 agonist project, biochemical, TR-FRET, GST-NR2E3, biotin-RetCOR; AID 2300, 2010; 1536-well; inhibition of corepressor binding, % at 4.78 µM; 0.12% of 320,000 active; Photoreceptor-specific nuclear receptor (Homo sapiens), Q9Y5X4;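 active = percent inhibition above the cutoff of mean plus 3 SD of all tested compounds, set per screening campaign, cut at about 20% in these data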;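 also: 0% = DMSO wells and 100% = biotin wells as full block of FRET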
# Target sequence (Q9Y5X4 whole entry, looked up): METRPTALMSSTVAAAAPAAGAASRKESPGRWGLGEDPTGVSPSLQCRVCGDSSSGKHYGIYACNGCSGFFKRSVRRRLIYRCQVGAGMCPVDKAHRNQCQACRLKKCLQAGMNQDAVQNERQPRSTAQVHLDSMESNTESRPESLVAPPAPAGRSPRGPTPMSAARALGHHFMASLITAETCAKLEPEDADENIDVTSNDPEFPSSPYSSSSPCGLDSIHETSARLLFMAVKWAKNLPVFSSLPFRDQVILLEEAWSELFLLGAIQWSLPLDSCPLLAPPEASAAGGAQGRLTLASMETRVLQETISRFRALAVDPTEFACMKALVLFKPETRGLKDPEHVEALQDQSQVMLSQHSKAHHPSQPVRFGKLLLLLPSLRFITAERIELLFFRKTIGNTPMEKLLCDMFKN
#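 Format: 1536-well format; test system: GST-NR2E3 and biotin-RetCOR proteins; read-out basis: percent inhibition of TR-FRET ratio; timing: 5 h incubation at 4 °C; detection: time-resolved FRET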
# V-ATPase pHluor: regulators of yeast V-ATPase proton pumping, primary screen, pHLuorin cytosolic pH fluorescence | response, % at 10 µM | S. cerevisiae | AID 504577, 2011 | 0.37% of 350,000 active; in the data active = response mostly above about 7.3%, no sharp cut-off; inactive = mostly below about 5.4%; also: actives read high
# FXN GAA850 act: FXN promoter activators, primary screen, cell-based, luciferase luminescence, HEK293 lucGAA850 | HEK293 lucGAA850 FXN promoter luciferase reporter, 24 h; percent of 10 µM SAHA response | activation, % at 6 µM | 0.56% of 360,000 active | AID 540364, 2011;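 active = activation above the average of all compounds screened plus 3 SD, cutoff fixed separately per campaign, cut at about 7.5% in these data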;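 also: 0% = DMSO wells and 100% = 10 µM SAHA wells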
# GalR3 antag: GalR3 antagonists in HEK293 cells, primary screen, cell-based, fluorescence readout. Galanin receptor type 3 (Homo sapiens), O60755. HEK293 GalR3-CNG cAMP membrane potential fluorescence; galR3 body fused to GalR1 C-terminus. inhibition, % at 3 µM. 0.44% of 360,000 active. AID 651719, 2012;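 active = inhibition above the screen-wide average plus 3 SD, cut at about 13% in these data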;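 also: forskolin and galanin both at EC90 stimulate the cells; cAMP rise reported by CNG channel membrane potential dye signal; 0% = forskolin plus galanin with DMSO and 100% = forskolin alone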
# Target sequence (O60755 1-299 limits assumed): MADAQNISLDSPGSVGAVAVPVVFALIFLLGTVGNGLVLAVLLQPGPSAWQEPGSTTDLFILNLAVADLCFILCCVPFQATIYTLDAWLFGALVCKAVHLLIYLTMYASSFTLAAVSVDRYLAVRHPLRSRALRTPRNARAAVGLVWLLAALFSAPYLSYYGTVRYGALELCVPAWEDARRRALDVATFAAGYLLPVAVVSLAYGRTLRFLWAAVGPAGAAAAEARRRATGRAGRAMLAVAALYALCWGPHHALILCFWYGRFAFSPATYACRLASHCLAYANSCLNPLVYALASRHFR
# HIV Env fusion: inhibitors of HIV-1 Env-driven cell-cell fusion, primary screen, HeLa-JRFL effector, CEM21 target cells, luciferase; inhibition, % at 12.3 µM; 1.1% of 360,000 active;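 active = mean replicate inhibition score of at least 50 and every replicate individually at or above 50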;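 also: 0% = plate neutral controls and 100% = maraviroc near 300 nM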
# NR2E3 ag-2: NR2E3 agonists in two-hybrid cells, primary screen, cell-based, luminescence, CHO-S, Gal4-NCOR/VP16-NR2E3 | Photoreceptor-specific nuclear receptor (Homo sapiens), Q9Y5X4 | luciferase | inhibition of corepressor binding, % at 3.98 µM | 0.35% of 360,000 active | AID 602229, 2012;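 active = inhibition above the mean of all tested compounds plus 3 SD, cut at about 70% in these data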;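 also: 0% = DMSO with NR2E3 transfected cells and 100% = cells lacking NR2E3 construct; higher means lower luciferase signal from less NR2E3 corepressor binding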
# GAA30 counter: GAA30 FXN promoter activators, confirmation, counter-screen for GAA850 frataxin promoter activator project, cell-based, luminescence, HEK293, lucGAA30, triplicate; shares compounds with FXN GAA850 act; 66% of 1,900 active; AID 588350, 2011; HEK293 lucGAA30 FXN promoter luciferase, 24 h; DMSO = 0%, 5 µM ipriflavone = 100%; activation, % at 6 µM;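 active = mean activation above the mean of solvent-only control wells plus 3 SD, cut at about 22% in these data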;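 also: counterscreen of GAA850 promoter hits where activity marks nonselective or luminescence artifacts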
# FXN GAA850 conf: FXN GAA850 promoter activators in reporter cells, confirmation, cell-based, luminescence, HEK293 lucGAA850, triplicate; shares compounds with FXN GAA850 act; HEK293 lucGAA850 FXN promoter luciferase reporter, 24 h; 100% = activation by SAHA; activation, % at 6 µM; 86% of 1,900 active; AID 588351, 2011;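 active = mean activation above a set limit taken from the primary screen, cut at about 8% in these data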;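 also: 0% = DMSO wells and 100% = 10 µM SAHA wells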
# Numbers without * were called inactive; · = not tested or not shown; [ ] = dose if it differs, or a comment.
SMILES,NR2E3 ag-1,V-ATPase pHluor,FXN GAA850 act,GalR3 antag,HIV Env fusion,NR2E3 ag-2,GAA30 counter,FXN GAA850 conf
COc1cc(C(=O)NC(=S)N(CCC#N)Cc2cccnc2)cc(OC)c1OC,·,-1.6,-0.3,-2.8,11.5,8.2,·,·
CCCCC1(CC(=O)OCC)C(=O)N(c2ccccc2)N(c2ccccc2)C1=O,-3.2,-1.0,9.1*,-2.6,37.6,25.5,14.1,9.7*
COc1ccccc1-c1cc(C(F)(F)F)nc(S(=O)(=O)CCCC(=O)Nc2cc(C)on2)n1,0.1,1.1,-3.7,-0.5,·,-14.3,·,·
CCOC(=O)c1c(-c2ccc(F)cc2)csc1NC(=O)CN1C(=O)NC2(CCCCC2C)C1=O (stereo not given),-1.7,0.4,12.8*,-2.1,-1.4,-0.4,9.3,17.5*
CC(C)(C)c1nc(CN2CCOCC2)cc(CN2CCOCC2)c1O,-2.7,-1.4,0.3,-2.8,18.0,-25.6,·,·
O=C(C[C@@H]1CC[C@H]2[C@@H](COC[C@H](O)CN2Cc2ccccc2)O1)N1CCOCC1,·,·,·,·,8.1[16.7 µM],·,·,·
O=C(NCc1ccccc1)c1cc(-c2cccs2)on1,1.8,2.2,3.4,-8.6,·,-109.9,·,·
CCN(CC)S(=O)(=O)c1ccc(Nc2nc3ccccc3n3nnnc23)cc1,2.0,-7.3,7.8*,0.6,·,-83.1,90.4*,35.9*
O=C(NCC1CCCO1)c1cc(-c2ccccc2)on1 (stereo not given),-3.9,2.8,23.8*,0.8,·,-90.4,157.4*,90.5*
O=C(NCc1cccnc1)NC1(C(F)(F)F)Oc2ccc(Cl)cc2O1 (stereo not given),1.6,2.8,12.3*,·,·,2.1,25.6*,18.4*
C[C@@H]1CCCCO[C@@H](CN(C)C(=O)Nc2ccc(C(F)(F)F)cc2)[C@@H](C)CN([C@H](C)CO)C(=O)c2cc(NC(=O)CCCCCC(=O)Nc3ccccc3N)ccc2O1,·,·,·,·,-14.2[16.7 µM],·,·,·
COc1cccc(CNC(=O)c2ccc3c(c2)S(=O)(=O)N=C2CCCCCN23)c1,-0.9,2.0,-0.8,-2.1,·,-7.5,·,·
Cc1ccc(CNC(=O)c2cc3c(s2)CS(=O)(=O)C3)cc1,1.1,-1.0,2.2,-1.0,2.1,-16.0,·,·
O=C(NNC(=O)C12CC3CC(CC(C3)C1)C2)c1ccccn1,-2.5,-1.5,10.2*,-5.5,10.1,5.8,-130.3,-37.1
COc1ccc2oc(=Nc3ccccc3)c(-c3nc4ccccc4[nH]3)cc2c1,0.9,-1.0,7.9*,-2.8,·,-108.3,109.3*,39.0*
CCCNC(=O)c1cc(-c2ccco2)on1,3.1,1.9,22.0*,-4.3,-343.5,-115.7,127.5*,57.4*
O=C(Nc1nc(-c2ccccn2)cs1)c1ccc(Cl)s1,2.2,-5.2,6.9,-0.5,30.2,11.3,·,·
Cc1noc(C)c1S(=O)(=O)Nc1ccc2c(c1)C(=O)N([C@@H](C)CO)C[C@@H](C)[C@@H](CN(C)C)OCCCC[C@H](C)O2,·,·,·,·,19.6[16.7 µM],·,·,·
Cc1cccc(NC(=O)CSCC(=O)Nc2cc(C(F)(F)F)ccc2N2CCOCC2)c1,·,-1.2,13.7*,-5.9,68.5*,-21.2,-1.0,9.4*
O=[N+]([O-])c1cc(Cc2ccccc2)cc(C=Nc2ccc(N3CCOCC3)cc2)c1O,-12.9,7.5,0.0,·,·,17.2,·,·
COc1cccc(NC(=O)N[C@H]2CC[C@H](CC(=O)NCc3ccncn3)O[C@H]2CO)c1,·,·,·,·,-1.8[16.7 µM],·,·,·
COc1cccc(C(=O)Nc2ccc3c(c2)OC[C@@H](C)N(C(C)=O)C[C@@H](C)[C@@H](OC)CN(C)C3=O)c1,·,·,·,·,-14.6[16.7 µM],·,·,·
COc1ccccc1-c1cnc2c(c1)C(=O)N([C@H](C)CO)C[C@@H](C)[C@H](CN(C)C(=O)CC1CC1)O2,·,·,·,·,4.0[16.7 µM],·,·,·
Cc1ccc(S(=O)(=O)Nc2ccc3c(c2)CC(=O)N([C@@H](C)CO)C[C@@H](C)[C@H](CN(C)S(=O)(=O)c2c(C)noc2C)O3)cc1,·,·,·,·,-5.3[16.7 µM],·,·,·
O=C(C[C@H]1CC[C@H](NC(=O)c2cnccn2)[C@H](CO)O1)NCc1ccccc1F,·,·,·,·,-4.2[16.7 µM],·,·,·
SMILES,NR2E3 ag-1,V-ATPase pHluor,FXN GAA850 act,GalR3 antag,HIV Env fusion,NR2E3 ag-2,GAA30 counter,FXN GAA850 conf
CC1Cc2ccccc2N1C(=O)COc1ccc2c(c1)OCO2 (stereo not given),-3.4,-3.7,8.0*,3.6,-6.8,-41.1,78.6*,23.5*
O=C(N/N=C/C(Br)=C/c1ccccc1)c1cc(-c2ccco2)[nH]n1,-4.9,-2.2,8.3*,-7.7,-72.4,-14.4,3.8,12.6*
Cc1ccsc1C(=O)N1CCc2ccccc2C1,3.3,-2.2,8.4*,-3.2,24.0,-12.8,43.3*,15.3*
O=C1CN(c2nc(-c3cccnc3)nc3sc4c(c23)CCCC4)CCN1,8.3,-6.7,10.3*,-4.0,2.8,3.1,12.8,21.2*
C[C@@H]1CN([C@H](C)CO)C(=O)c2cc(NS(=O)(=O)c3cn(C)cn3)ccc2O[C@@H](C)CCCCO[C@H]1CN(C)Cc1ccc(C(=O)O)cc1,·,·,·,·,-11.9[16.7 µM],·,·,·
Cc1ccc(-c2nc(CN3CCCCC3)cc(CN3CCCCC3)c2O)cc1,1.8,2.6,7.9*,-4.1,-18.3,-7.8,29.4*,17.4*
O=C(O)c1ccc(-c2nc(-c3ccc(Cl)cc3Cl)cs2)cc1,0.9,0.1,8.2*,-6.6,-33.1,-80.6,112.6*,43.6*
COc1ccc(OCCOc2ccc(C)nc2[N+](=O)[O-])cc1,-1.3,-1.6,7.7*,-10.9,·,-60.0,78.1*,24.4*
CC(C)NC(=O)Nc1ccc2c(c1)C(=O)N([C@H](C)CO)C[C@H](C)[C@@H](CN(C)CC1CC1)OCCCC[C@H](C)O2,·,·,·,·,-20.5[16.7 µM],·,·,·
Cc1cc(NC(=O)NC2(C(F)(F)F)Oc3ccc(Cl)cc3O2)no1 (stereo not given),1.0,5.7,17.9*,·,·,27.7,29.9*,14.6*
C[C@H]1CN([C@@H](C)CO)C(=O)c2cccc(NC(=O)C3CC3)c2O[C@@H]1CN(C)Cc1ccncc1,·,·,·,·,-3.8[16.7 µM],·,·,·
Cc1oc(-c2ccccc2F)nc1CS(=O)(=O)CC(=O)N1CCc2ccccc21,3.0,-0.7,-1.2,·,22.2,-49.6,·,·
Cc1ccc(Nc2nc3ccccc3[nH]2)nc1,-0.6,-2.9,9.4*,-4.5,-231.3,-75.5,85.6*,42.5*
CCCCC1(Cc2cccc([N+](=O)[O-])c2)C(=O)N(c2ccccc2)N(c2ccccc2)C1=O,-4.7,3.8,8.2*,-7.0,119.8*,18.1,-0.8,7.2
